ChEMBL document CHEMBL4330069, “Boosting the efficacy of anti-MRSA β-lactam antibiotics via an easily accessible, non-cytotoxic and orally bioavailable FtsZ inhibitor” (Eur J Med Chem, 2019)
Values after ≈ are worked out from the molar mass of the structure shown.

Key:
[1] = system: Staphylococcus aureus; assay: Antibacterial activity against Staphylococcus aureus ATCC 29213 after 20 hrs; assay type: functional; details: ATCC 29213, 20 h
Procedure, shortened: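 Broth microdilution MIC per CLSI guidelines, compounds dissolved in DMSO. Resistant mutants were selected by serial passage of ATCC 29213 in LB at 37 °C with shaking at 250 rpm. Each 20 h culture started at half the MIC, and the concentration was doubled at each transfer. Growth inhibition was read by eye, in duplicate.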

[2] = system: L929; assay: Cytotoxicity against mouse L929 cells by MTS assay; assay type: cell-based
Procedure, shortened: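 MTS assay on L929 mouse fibroblasts; IC50 reported as the average of three independent measurements.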

[3] = system: Staphylococcus aureus; assay: Antibacterial activity against multidrug-resistant Staphylococcus aureus isolate 417 by broth microdilution assay; assay type: functional
Procedure, shortened: (§1)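 Broth microdilution MIC per CLSI guidelines against clinical MRSA isolates, for β-lactams and test compound alone and in combination. Compounds were dissolved in DMSO. Growth was read by eye, in duplicate. FIC index = FIC(compound) + FIC(drug); synergy defined as FIC index ≤0.5.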

[4] = system: Staphylococcus aureus; assay: Antibacterial activity against multidrug-resistant Staphylococcus aureus isolate 3589 by broth microdilution assay; assay type: functional; procedure, shortened: as §1
[5] = system: Staphylococcus aureus; assay: Antibacterial activity against multidrug-resistant Staphylococcus aureus isolate 3332 by broth microdilution assay; assay type: functional; procedure, shortened: as §1
[6] = system: Staphylococcus aureus; assay: Antibacterial activity against multidrug-resistant Staphylococcus aureus isolate 1136 by broth microdilution assay; assay type: functional; procedure, shortened: as §1
[7] = system: Staphylococcus aureus; assay: Antibacterial activity against multidrug-resistant Staphylococcus aureus isolate 757 by broth microdilution assay; assay type: functional; procedure, shortened: as §1
[8] = system: Staphylococcus aureus; assay: Antibacterial activity against multidrug-resistant Staphylococcus aureus isolate 2973 by broth microdilution assay; assay type: functional; procedure, shortened: as §1
[9] = system: Staphylococcus aureus; assay: Synergistic antibacterial activity against multidrug-resistant Staphylococcus aureus isolate 1136 in presence of amoxicillin by broth microdilution assay; assay type: functional; procedure, shortened: as §1
[10] = system: Staphylococcus aureus; assay: Synergistic antibacterial activity against multidrug-resistant Staphylococcus aureus isolate 2728 in presence of amoxicillin by broth microdilution assay; assay type: functional
Procedure, shortened: (§2)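 CLSI broth microdilution on clinical MRSA isolates. MICs were measured for the β-lactam alone, the test agent alone and the two combined. Compounds were dissolved in DMSO, and growth inhibition was scored by eye. FIC index is the sum, over both agents, of MIC in combination divided by MIC alone. An FIC index ≤0.5 was taken as synergy.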

[11] = system: Staphylococcus aureus; assay: Synergistic antibacterial activity against multidrug-resistant Staphylococcus aureus isolate 1449 in presence of amoxicillin by broth microdilution assay; assay type: functional
Procedure, shortened: (§3)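 Clinical MRSA isolate panel; compound and β-lactam tested alone and in combination by CLSI broth microdilution, compounds dissolved in DMSO, growth inhibition scored by eye, run in duplicate. FIC index = FIC(compound) + FIC(drug), each the MIC in combination divided by the MIC alone; an index ≤ 0.5 was called synergy.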

[12] = system: Staphylococcus aureus; assay: Synergistic antibacterial activity against multidrug-resistant Staphylococcus aureus isolate 417 in presence of methicillin by broth microdilution assay; assay type: functional
[13] = system: Staphylococcus aureus; assay: Synergistic antibacterial activity against multidrug-resistant Staphylococcus aureus isolate 1717 in presence of methicillin by broth microdilution assay; assay type: functional; procedure, shortened: as §3
[14] = system: Staphylococcus aureus; assay: Synergistic antibacterial activity against multidrug-resistant Staphylococcus aureus isolate 3267 in presence of cloxacillin by broth microdilution assay; assay type: functional; procedure, shortened: as §2
[15] = system: Staphylococcus aureus; assay: Synergistic antibacterial activity against multidrug-resistant Staphylococcus aureus isolate 358 in presence of cloxacillin by broth microdilution assay; assay type: functional
[16] = system: Staphylococcus aureus; assay: Synergistic antibacterial activity against multidrug-resistant Staphylococcus aureus isolate 2490 in presence of cefuroxime by broth microdilution assay; assay type: functional; procedure, shortened: as §3
[17] = system: Staphylococcus aureus; assay: Synergistic antibacterial activity against multidrug-resistant Staphylococcus aureus isolate 1749 in presence of cefuroxime by broth microdilution assay; assay type: functional; procedure, shortened: as §3
[18] = system: Staphylococcus aureus; assay: Synergistic antibacterial activity against multidrug-resistant Staphylococcus aureus isolate 774 in presence of cefuroxime by broth microdilution assay; assay type: functional
[19] = system: Staphylococcus aureus; assay: Synergistic antibacterial activity against multidrug-resistant Staphylococcus aureus isolate 231 in presence of meropenem by broth microdilution assay; assay type: functional; procedure, shortened: as §3
[20] = system: Staphylococcus aureus; assay: Synergistic antibacterial activity against multidrug-resistant Staphylococcus aureus isolate 1402 in presence of meropenem by broth microdilution assay; assay type: functional; procedure, shortened: as §3
[21] = system: Staphylococcus aureus; assay: Synergistic antibacterial activity against multidrug-resistant Staphylococcus aureus isolate 1749 assessed as fractional Inhibitory concentration index in presence of amoxicillin by broth microdilution assay; assay type: functional
Procedure, shortened: (§4)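 CLSI broth microdilution run on clinical MRSA isolates with each β-lactam alone, the test agent alone, and the two combined; agents dissolved in DMSO. Growth inhibition was read by eye. FIC index = FIC(compound) + FIC(β-lactam), where each FIC is the MIC in combination divided by the MIC alone. An index ≤0.5 was taken as synergy.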

[22] = system: Staphylococcus aureus; assay: Synergistic antibacterial activity against multidrug-resistant Staphylococcus aureus isolate 85 assessed as fractional Inhibitory concentration index in presence of amoxicillin by broth microdilution assay; assay type: functional
[23] = system: Staphylococcus aureus; assay: Synergistic antibacterial activity against multidrug-resistant Staphylococcus aureus isolate 1344 assessed as fractional Inhibitory concentration index in presence of methicillin by broth microdilution assay; assay type: functional; procedure, shortened: as §4
[24] = system: Staphylococcus aureus; assay: Synergistic antibacterial activity against multidrug-resistant Staphylococcus aureus isolate 757 assessed as fractional Inhibitory concentration index in presence of methicillin by broth microdilution assay; assay type: functional
[25] = system: Staphylococcus aureus; assay: Synergistic antibacterial activity against multidrug-resistant Staphylococcus aureus isolate 2728 assessed as fractional Inhibitory concentration index in presence of methicillin by broth microdilution assay; assay type: functional
[26] = system: Staphylococcus aureus; assay: Synergistic antibacterial activity against multidrug-resistant Staphylococcus aureus isolate 1717 assessed as fractional Inhibitory concentration index in presence of methicillin by broth microdilution assay; assay type: functional; procedure, shortened: as §4
[27] = system: Staphylococcus aureus; assay: Synergistic antibacterial activity against multidrug-resistant Staphylococcus aureus isolate 1136 assessed as fractional Inhibitory concentration index in presence of cloxacillin by broth microdilution assay; assay type: functional; procedure, shortened: as §4
[28] = system: Staphylococcus aureus; assay: Synergistic antibacterial activity against multidrug-resistant Staphylococcus aureus isolate 2516 assessed as fractional Inhibitory concentration index in presence of cloxacillin by broth microdilution assay; assay type: functional; procedure, shortened: as §4
[29] = system: Staphylococcus aureus; assay: Synergistic antibacterial activity against multidrug-resistant Staphylococcus aureus isolate 2490 assessed as fractional Inhibitory concentration index in presence of cefuroxime by broth microdilution assay; assay type: functional; procedure, shortened: as §4
[30] = system: Staphylococcus aureus; assay: Synergistic antibacterial activity against multidrug-resistant Staphylococcus aureus isolate 254 assessed as fractional Inhibitory concentration index in presence of cefuroxime by broth microdilution assay; assay type: functional
[31] = system: Staphylococcus aureus; assay: Synergistic antibacterial activity against multidrug-resistant Staphylococcus aureus isolate 1749 assessed as fractional Inhibitory concentration index in presence of meropenem by broth microdilution assay; assay type: functional; procedure, shortened: as §4
[32] = system: Staphylococcus aureus; assay: Synergistic antibacterial activity against multidrug-resistant Staphylococcus aureus isolate 2919 assessed as fractional Inhibitory concentration index in presence of meropenem by broth microdilution assay; assay type: functional
[33] = system: Staphylococcus aureus; assay: Synergistic antibacterial activity against multidrug-resistant Staphylococcus aureus isolate 2728 assessed as fractional Inhibitory concentration index in presence of meropenem by broth microdilution assay; assay type: functional
[34] = AUC (0 to infinity) in Sprague-Dawley rat at 50 mg/kg, po by UPLC-MS/MS analysis; assay type: ADME, organism-based; set-up: dose 50 mg/kg, route oral, time infinity; details: in vivo
[35] = Half life in Sprague-Dawley rat at 1 mg/kg, iv by UPLC-MS/MS analysis; assay type: ADME, organism-based; details: in vivo
Procedure, shortened: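 Male Sprague–Dawley rats (250-280 g) dosed IV at 1 mg/kg or by oral feeding at 50 mg/kg. Jugular blood taken from 5 to 420 min (IV) or 2 to 600 min (oral). Plasma proteins precipitated with methanol, then analysed by UPLC-MS/MS with positive ESI. Parameters from non-compartmental analysis.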

CCCCCCCCCNc1ccc(F)c(C(N)=O)c1F
MIC [1]: 1 µg/mL (≈ 3.35 µM)
IC50 [2]: > 100 µM
MIC [3]: 32 µg/mL (≈ 107 µM)
MIC [4]: 8 µg/mL (≈ 26.8 µM)
MIC [5]: 16 µg/mL (≈ 53.6 µM)
MIC [6]: 16 µg/mL (≈ 53.6 µM)
MIC [7]: 128 µg/mL (≈ 429 µM)
MIC [8]: 128 µg/mL (≈ 429 µM)
MIC [9]: 16 µg/mL
MIC [10]: 8 µg/mL
MIC [11]: 0.5 µg/mL
MIC [12]: 2 µg/mL
MIC [13]: 2 µg/mL
MIC [14]: 1 µg/mL
MIC [15]: 1 µg/mL
MIC [16]: 2 µg/mL
MIC [17]: 2 µg/mL
MIC [18]: 2 µg/mL
MIC [19]: 4 µg/mL
MIC [20]: 4 µg/mL
fractional inhibitory concentration index (FICI) [21]: 1
fractional inhibitory concentration index (FICI) [22]: 0
fractional inhibitory concentration index (FICI) [23]: 0.3
fractional inhibitory concentration index (FICI) [24]: 0.1
fractional inhibitory concentration index (FICI) [25]: 0.2
fractional inhibitory concentration index (FICI) [26]: 1.1
fractional inhibitory concentration index (FICI) [27]: 0.4
fractional inhibitory concentration index (FICI) [28]: 0.2
fractional inhibitory concentration index (FICI) [29]: 0.2
fractional inhibitory concentration index (FICI) [30]: 0.3
fractional inhibitory concentration index (FICI) [31]: 10
fractional inhibitory concentration index (FICI) [32]: 4.3
fractional inhibitory concentration index (FICI) [33]: 2
AUC(0-inf) [34]: 10300 ng·h/mL
half-life [35]: 5.5 h
